According to ChEMBL document CHEMBL1255324, “Absence of amphotericin B-tolerant persister cells in biofilms of some Candida species” (2008):
≈ marks a conversion by molar mass, not a printed value. Calls of active or inactive are those of the source. The rule behind the calls is not given here.

Experiments:
[1] = test system: Candida albicans; assay: Antifungal activity against Candida albicans GDH 2346 exponential phase planktonic cell assessed as cell killing at 5 ug/ml after 24 hrs; format: functional, organism-based
How it was run: (§1)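 Planktonic cells grown at 37°C with shaking in YNB/50 mM glucose. Exponential phase was 8 h for C. krusei, C. albicans and C. tropicalis, 11 h for C. parapsilosis and 18 h for C. glabrata; stationary phase was 48 h. Washed cells at ~10^7 cells ml−1 got amphotericin B (5–100 μg ml−1) in MOPS-buffered (pH 7) YNB glucose, 24 h at 37°C. Viable counts by plating. Two experiments in duplicate.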

[2] = test system: Candida albicans; assay: Antifungal activity against Candida albicans GDH 2346 Biofilm assessed as resistant isolate at 100 ug/ml after 24 hrs; format: functional
How it was run: (§2)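 Biofilms formed on 0.8 cm PVC discs. Standardized YNB/50 mM glucose-grown cells (OD520 0.8) adhered 1 h at 37°C, then grew 48 h at 37°C. Mature biofilms were exposed 24 h at 37°C to amphotericin B 5–100 μg ml−1 in YNB glucose buffered to pH 7 with 0.165 M MOPS; drug-free controls. Cells were scraped and vortexed off, washed in PBS, then viable counts were made by serial dilution and plating on YNB/200 mM glucose agar. Two independent experiments, each in duplicate.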

[3] = test system: Candida albicans; assay: Antifungal activity against Candida albicans GDH 2346; format: functional
[4] = test system: Candida albicans; assay: Antifungal activity against Candida albicans SC5314 biofilm persisters at 100 ug/ml after 24 hrs; format: functional, organism-based
How it was run: (§3)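 PVC discs (0.8 cm) seeded with washed YNB/50 mM glucose-grown cells (OD520 0.8), adhered 1 h at 37°C, washed, and grown 48 h at 37°C in medium. Biofilms exposed 24 h at 37°C to amphotericin B (5–100 μg ml−1) in YNB glucose buffered to pH 7 with 0.165 M MOPS; drug-free controls. Cells scraped, vortexed, PBS-washed, viable counts on YNB/200 mM glucose agar. Two experiments in duplicate.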

[5] = test system: Candida albicans; assay: Antifungal activity against Candida albicans SC5314 biofilm assessed as cell killing at 100 ug/ml after 24 hrs; format: functional, organism-based; how it was run: as §3
[6] = test system: Nakaseomyces glabratus; assay: Antifungal activity against Candida glabrata AAHB 12 exponential-phase planktonic cell assessed as cell killing at 5 ug/ml after 24 hrs; format: functional, organism-based; how it was run: as §1
[7] = test system: Candida tropicalis; assay: Antifungal activity against Candida tropicalis AAHB 73 exponential-phase planktonic cell assessed as cell killing at 5 ug/ml after 24 hrs; format: functional, organism-based; how it was run: as §1
[8] = test system: Pichia kudriavzevii; assay: Antifungal activity against Candida krusei Glasgow exponential-phase planktonic cell assessed as cell killing at 5 ug/ml after 24 hrs; format: functional, organism-based; how it was run: as §1
[9] = test system: Candida parapsilosis; assay: Antifungal activity against Candida parapsilosis AAHB 4479 exponential-phase planktonic cell assessed as cell killing after 24 hrs; format: functional, organism-based; how it was run: as §1
[10] = test system: Candida tropicalis; assay: Antifungal activity against Candida tropicalis AAHB 73 stationary-phase planktonic cell assessed as cell killing after 24 hrs; format: functional, organism-based; how it was run: as §1
[11] = test system: Pichia kudriavzevii; assay: Antifungal activity against Candida krusei Glasgow stationary-phase planktonic cell assessed as cell killing after 24 hrs; format: functional, organism-based; how it was run: as §1
[12] = test system: Candida parapsilosis; assay: Antifungal activity against Candida parapsilosis AAHB 4479 stationary-phase planktonic cell assessed as cell killing after 24 hrs; format: functional, organism-based; how it was run: as §1
[13] = test system: Pichia kudriavzevii; assay: Antifungal activity against Candida krusei Glasgow Biofilm assessed as resistant isolates after 24 hrs; format: functional; how it was run: as §2
[14] = test system: Candida parapsilosis; assay: Antifungal activity against Candida parapsilosis AAHB 4479 Biofilm assessed as resistant isolates after 24 hrs; format: functional; how it was run: as §2
[15] = test system: Candida albicans; assay: Antifungal activity against Candida albicans GDH 2346 stationary phase planktonic cell assessed as cell killing at 5 ug/ml after 24 hrs; format: functional, organism-based; how it was run: as §1
[16] = test system: Candida albicans; assay: Antifungal activity against Candida albicans SC5314 exponential/stationary phase planktonic cell assessed as cell killing at 100 ug/ml after 24 hrs; format: functional, organism-based; how it was run: as §1
[17] = test system: Candida albicans; assay: Antifungal activity against Candida albicans SC5314 exponential/stationary phase planktonic cell assessed as persisters at 100 ug/ml after 24 hrs; format: functional, organism-based; how it was run: as §1

For `C[C@@H]1[C@H](O)[C@@H](C)/C=C/C=C/C=C/C=C/C=C/C=C/C=C/[C@H](O[C@@H]2O[C@H](C)[C@@H](O)[C@H](N)[C@@H]2O)C[C@@H]2O[C@](O)(C[C@@H](O)C[C@@H](O)[C@H](O)CC[C@@H](O)C[C@@H](O)CC(=O)O[C@H]1C)C[C@H](O)[C@H]2C(=O)O` [AMPHOTERICIN B], which Activity [1] is on record?
The Activity was “Active”.

What about the Activity [2] of the same compound?
The Activity was 0.01%.

What about the MIC [3] of the same compound?
The MIC was 1.3 µg/mL (≈ 1.41 µM).

What about the Activity [4] of the same compound?
Its Activity is “Active”.

And the Activity [5]?
Its Activity is “Active”.

What about the Activity [6] of the same compound?
The Activity was “Active”.

And the Activity [7]?
Its Activity is “Active”.

And the Activity [8]?
Its Activity is “Active”.

What about the Activity [9] of the same compound?
The Activity was “inactive”.

And the Activity [10]?
Its Activity is “inactive”.

And the Activity [11]?
The Activity was “inactive”.

What about the Activity [12] of the same compound?
Its Activity is “inactive”.

And the Activity [13]?
The Activity was 0.001%.

What about the Activity [14] of the same compound?
The Activity was 0.07%.

What about the Activity [15] of the same compound?
Its Activity is “Active”.

What about the Activity [16] of the same compound?
The Activity was “Active”.

And the Activity [17]?
Its Activity is “Active”.
